Results taken from ChEMBL document CHEMBL4406821, “Novel dual inhibitors targeting CDK4 and VEGFR2 synergistically suppressed cancer progression and angiogenesis” (Eur J Med Chem, 2019).
Values belong to the compound of their own block, whether it stands above or below them. Activity calls are given as the source filed them. The calls are words filed in the database; no cut-off is given here.

Legend:
MDA-MB-231 = assay: Induction of apoptosis in human MDA-MB-231 cells assessed as decrease in Bcl2 expression at 40 nM incubated for 48 hrs by Western blot analysis; format: functional, cell-based
Procedure, shortened: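 Cells were treated for 48 h, washed three times with PBS, and lysed in RIPA buffer. Immunoblots used anti-Rb, anti-phospho-Rb, anti-Ki67 and anti-Bcl-2 (each 1:1000), with β-actin as loading control.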

HUVEC = assay: Antiproliferative activity against HUVEC cells assessed as reduction in cell viability at 40 nM measured upto 72 hrs by CCK8 assay; format: functional, cell-based; conditions: Homo sapiens
Procedure, shortened: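 HUVECs, 3×10³ cells/well, kept in 1640 medium with 10% FBS at 37°C and 5% CO₂. Cells were treated at 20 or 40 nM or vehicle, and viability was read by CCK-8 (absorbance 450 nm) at 0, 12, 24, 36, 48, 60 and 72 h. Five replicates per sample.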

HeLa = assay: Induction of apoptosis in human HeLa cells at 40 nM incubated for 48 hrs by annexin V FITC and propidium iodide staining based flow cytometry; format: functional, cell-based
Procedure, shortened: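 Cells were treated for 48 h, stained with FITC Annexin V and PI, and analyzed by flow cytometry to count early and late apoptotic cells.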

[1] = target: Vascular endothelial growth factor receptor 2 (Homo sapiens, UniProt P35968); conditions: HUVEC, 40 nM
SiHa [2] = assay: Induction of apoptosis in human SiHa cells assessed as decrease in Ki67 expression at 40 to 80 nM incubated for 48 hrs by Western blot analysis; format: functional, cell-based
Procedure, shortened: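 Cancer cells were exposed to graded concentrations for 48 h, washed three times in PBS and lysed in RIPA buffer. Immunoblots were probed with anti-Rb, anti-phospho-Rb, anti-Ki67 and anti-Bcl-2, each at 1:1000. β-actin served as loading control.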

[3] = Clearance in Sprague-Dawley rat at 10 mg/kg, po by HPLC-MS analysis; format: ADME, organism-based; conditions: in vivo
Procedure, shortened: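 Rats fitted with jugular vein catheters for serial blood sampling. Compound dissolved in saline with 5% (v/v) DMSO and given as a single 10 mg/kg dose iv or po after an overnight fast, n = 5 per group. Plasma isolated at once and measured by HPLC with tandem MS detection. Parameters derived by noncompartmental fitting.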

[4] = target: Aurora kinase B (Homo sapiens) (UniProt Q96GD4); assay: Inhibition of recombinant full length human Aurora-B at 1 uM using AKRRRLSSLRA as substrate incubated for 40 mins in presence of [gamma-33P]-ATP by scintillation counting method relative to control
Procedure, shortened: (§1)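 Kinase panel profiling at 1 μM performed by Eurofins KinaseProfiler; percent inhibition reported as mean of two independent experiments.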

[5] = target: Tyrosine-protein kinase Blk (Homo sapiens) (UniProt P51451); assay: Inhibition of recombinant full length human BLK at 1 uM using poly(Glu, Tyr) 4:1 as substrate incubated for 40 mins in presence of [gamma-33P]-ATP by scintillation counting method relative to control; procedure, shortened: as §1
[6] = target: Casein kinase I isoform gamma-3 (Homo sapiens) (UniProt Q9Y6M4); assay: Inhibition of recombinant human CK1gamma3 (1 to 330 residues) at 1 uM using KRRRALS(p)VAS as substrate incubated for 40 mins in presence of [gamma-33P]-ATP by scintillation counting method relative to control
Procedure, shortened: (§2)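 Tested at a single 1 uM in an outsourced commercial kinase-profiling panel, read as percent inhibition. Each value is the mean of two independent experiments.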

[7] = target: Serine/threonine-protein kinase DCLK2 (Homo sapiens) (UniProt Q8N568); assay: Inhibition of recombinant human DCAMKL2 (376 to end residues) at 1 uM using KKLNRTLSFAEPG as substrate incubated for 40 mins in presence of [gamma-33P]-ATP by scintillation counting method relative to control; procedure, shortened: as §2
[8] = target: Tyrosine-protein kinase HCK (Homo sapiens) (UniProt P08631); assay: Inhibition of recombinant activated human HCK (230 to 497 residues) at 1 uM using GGMEDIYFEFMGGKKK as substrate incubated for 40 mins in presence of [gamma-33P]-ATP by scintillation counting method relative to control; procedure, shortened: as §1
[9] = target: Serine/threonine-protein kinase/endoribonuclease IRE1 (Homo sapiens) (UniProt O75460); assay: Inhibition of recombinant human IRE1 (465 to end residues) at 1 uM using myelin basic protein as substrate incubated for 40 mins in presence of [gamma-33P]-ATP by scintillation counting method relative to control
[10] = target: LIM domain kinase 1 (Homo sapiens) (UniProt P53667); assay: Inhibition of recombinant human LIMK1 (285 to 638 residues) at 1 uM using cofilin as substrate incubated for 40 mins in presence of [gamma-33P]-ATP by scintillation counting method relative to control
[11] = target: Protein kinase C theta type (Homo sapiens) (UniProt Q04759); assay: Inhibition of recombinant human full length PKCtheta at 1 uM using histone H1 as substrate incubated for 40 mins in presence of [gamma-33P]-ATP by scintillation counting method relative to control
[12] = target: Serine/threonine-protein kinase D2 (Homo sapiens) (UniProt Q9BZL6); assay: Inhibition of recombinant human full length PKD2 at 1 uM using KKLNRTLSVA as substrate incubated for 40 mins in presence of [gamma-33P]-ATP by scintillation counting method relative to control
[13] = test system: Platelet-derived growth factor receptor alpha (Homo sapiens), P16234 [D842V]; assay: Inhibition of recombinant human PDGFRalpha D842V mutant (550 to end residues) at 1 uM using GGMEDIYFEFMGGKKK as substrate incubated for 40 mins in presence of [gamma-33P]-ATP by scintillation counting method relative to control; procedure, shortened: as §2
[14] = target: Proto-oncogene tyrosine-protein kinase ROS (Homo sapiens) (UniProt P08922); assay: Inhibition of recombinant human ROS (1883 to end residues) at 1 uM using KKKSPGEYVNIEFG as substrate incubated for 40 mins in presence of [gamma-33P]-ATP by scintillation counting method relative to control
[15] = target: Mitogen-activated protein kinase kinase kinase 7 (Homo sapiens) (UniProt O43318); assay: Inhibition of recombinant human TAK1 (1 to 303 residues) at 1 uM using casein as substrate incubated for 40 mins in presence of [gamma-33P]-ATP by scintillation counting method relative to control
[16] = test system: Angiopoietin-1 receptor (Homo sapiens), Q02763 [Y897S]; assay: Inhibition of recombinant human TIE2 Y897S mutant (771 to end residues) at 1 uM using EFPIYDFLPAKKK as substrate incubated for 40 mins in presence of [gamma-33P]-ATP by scintillation counting method relative to control
[17] = target: Serine/threonine-protein kinase VRK1 (Homo sapiens) (UniProt Q99986); assay: Inhibition of recombinant human VRK1 at 1 uM incubated for 40 mins in presence of [gamma-33P]-ATP by scintillation counting method relative to control
SiHa [18] = assay: Antitumor activity against human SiHa cells xenografted in NOD/SCID BALB/c mouse assessed as reduction in tumor weight at 10 to 40 mg/kg, po administered for 21 days; format: functional, organism-based

Chain of Serine/threonine-protein kinase DCLK2 (Homo sapiens) (Q8N568 whole entry, the tested form may be a part): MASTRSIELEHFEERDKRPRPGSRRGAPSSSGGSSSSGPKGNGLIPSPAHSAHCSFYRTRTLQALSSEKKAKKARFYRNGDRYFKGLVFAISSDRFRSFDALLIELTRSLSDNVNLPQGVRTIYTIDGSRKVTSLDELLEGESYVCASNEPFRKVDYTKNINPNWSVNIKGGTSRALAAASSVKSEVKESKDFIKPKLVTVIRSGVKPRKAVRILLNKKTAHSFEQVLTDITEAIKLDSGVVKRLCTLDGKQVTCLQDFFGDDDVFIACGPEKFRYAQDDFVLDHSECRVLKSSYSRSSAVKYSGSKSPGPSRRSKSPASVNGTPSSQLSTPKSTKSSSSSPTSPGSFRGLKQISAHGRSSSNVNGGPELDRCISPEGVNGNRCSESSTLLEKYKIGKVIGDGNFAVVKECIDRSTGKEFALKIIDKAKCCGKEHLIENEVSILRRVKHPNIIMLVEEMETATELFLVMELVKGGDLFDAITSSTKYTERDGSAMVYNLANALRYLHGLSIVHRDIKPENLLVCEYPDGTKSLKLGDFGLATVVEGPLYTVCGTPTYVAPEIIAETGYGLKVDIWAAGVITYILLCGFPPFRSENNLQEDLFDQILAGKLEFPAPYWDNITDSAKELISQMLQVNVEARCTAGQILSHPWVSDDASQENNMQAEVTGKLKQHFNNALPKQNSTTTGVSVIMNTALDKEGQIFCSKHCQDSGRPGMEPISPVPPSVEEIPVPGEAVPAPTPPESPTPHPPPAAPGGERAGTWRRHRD
Chain of Protein kinase C theta type (Homo sapiens) (Q04759 whole entry, looked up): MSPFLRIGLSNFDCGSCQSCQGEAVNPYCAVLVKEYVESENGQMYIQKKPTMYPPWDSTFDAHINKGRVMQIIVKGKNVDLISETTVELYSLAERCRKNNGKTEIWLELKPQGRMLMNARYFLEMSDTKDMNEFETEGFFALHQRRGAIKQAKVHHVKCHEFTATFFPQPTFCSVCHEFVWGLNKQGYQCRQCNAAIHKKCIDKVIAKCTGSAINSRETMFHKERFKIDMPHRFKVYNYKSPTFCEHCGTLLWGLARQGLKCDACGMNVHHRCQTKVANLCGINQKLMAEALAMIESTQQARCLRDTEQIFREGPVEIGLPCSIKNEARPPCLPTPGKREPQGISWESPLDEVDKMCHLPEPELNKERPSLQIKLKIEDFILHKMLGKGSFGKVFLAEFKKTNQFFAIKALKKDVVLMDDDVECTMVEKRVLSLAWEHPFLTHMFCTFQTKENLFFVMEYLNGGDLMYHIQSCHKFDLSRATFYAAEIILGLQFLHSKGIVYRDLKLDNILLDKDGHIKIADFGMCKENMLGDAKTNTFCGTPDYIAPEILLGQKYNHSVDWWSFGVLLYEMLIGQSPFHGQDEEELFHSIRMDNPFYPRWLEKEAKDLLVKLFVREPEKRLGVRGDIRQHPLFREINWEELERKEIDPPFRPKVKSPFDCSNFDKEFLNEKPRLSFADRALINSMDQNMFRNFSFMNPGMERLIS
Chain of Angiopoietin-1 receptor (Homo sapiens), Q02763 [Y897S] (Q02763 whole entry Y897S): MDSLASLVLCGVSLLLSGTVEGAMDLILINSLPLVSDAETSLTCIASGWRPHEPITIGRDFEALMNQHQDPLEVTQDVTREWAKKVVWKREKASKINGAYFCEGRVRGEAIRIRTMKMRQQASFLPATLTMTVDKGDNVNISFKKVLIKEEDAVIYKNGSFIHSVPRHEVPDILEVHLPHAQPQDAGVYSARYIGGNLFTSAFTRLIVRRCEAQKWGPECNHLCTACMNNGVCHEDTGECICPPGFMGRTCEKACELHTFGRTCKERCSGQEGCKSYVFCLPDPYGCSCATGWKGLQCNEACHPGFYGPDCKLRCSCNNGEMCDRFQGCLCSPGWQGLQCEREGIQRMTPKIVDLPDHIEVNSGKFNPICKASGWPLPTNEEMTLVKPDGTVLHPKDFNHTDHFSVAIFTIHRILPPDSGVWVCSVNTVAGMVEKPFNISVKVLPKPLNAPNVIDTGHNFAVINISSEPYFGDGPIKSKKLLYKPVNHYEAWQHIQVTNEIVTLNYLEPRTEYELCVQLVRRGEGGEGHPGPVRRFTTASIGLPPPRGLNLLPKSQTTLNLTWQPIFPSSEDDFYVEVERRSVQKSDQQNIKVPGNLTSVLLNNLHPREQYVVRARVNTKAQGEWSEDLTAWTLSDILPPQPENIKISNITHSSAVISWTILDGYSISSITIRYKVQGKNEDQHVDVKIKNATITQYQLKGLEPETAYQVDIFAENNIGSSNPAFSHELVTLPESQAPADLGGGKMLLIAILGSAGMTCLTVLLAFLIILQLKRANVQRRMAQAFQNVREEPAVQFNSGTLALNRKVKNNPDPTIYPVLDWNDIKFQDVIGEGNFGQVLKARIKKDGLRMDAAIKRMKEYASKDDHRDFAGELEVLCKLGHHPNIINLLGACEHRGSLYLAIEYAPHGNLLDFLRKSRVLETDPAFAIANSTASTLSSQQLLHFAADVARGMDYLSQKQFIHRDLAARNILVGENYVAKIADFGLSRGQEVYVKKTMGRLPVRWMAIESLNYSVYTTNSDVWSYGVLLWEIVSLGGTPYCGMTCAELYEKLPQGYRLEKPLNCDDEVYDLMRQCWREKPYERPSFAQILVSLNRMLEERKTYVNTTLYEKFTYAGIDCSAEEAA
Chain of Casein kinase I isoform gamma-3 (Homo sapiens) (Q9Y6M4 whole entry, looked up, the tested form may be a part, canonical isoform): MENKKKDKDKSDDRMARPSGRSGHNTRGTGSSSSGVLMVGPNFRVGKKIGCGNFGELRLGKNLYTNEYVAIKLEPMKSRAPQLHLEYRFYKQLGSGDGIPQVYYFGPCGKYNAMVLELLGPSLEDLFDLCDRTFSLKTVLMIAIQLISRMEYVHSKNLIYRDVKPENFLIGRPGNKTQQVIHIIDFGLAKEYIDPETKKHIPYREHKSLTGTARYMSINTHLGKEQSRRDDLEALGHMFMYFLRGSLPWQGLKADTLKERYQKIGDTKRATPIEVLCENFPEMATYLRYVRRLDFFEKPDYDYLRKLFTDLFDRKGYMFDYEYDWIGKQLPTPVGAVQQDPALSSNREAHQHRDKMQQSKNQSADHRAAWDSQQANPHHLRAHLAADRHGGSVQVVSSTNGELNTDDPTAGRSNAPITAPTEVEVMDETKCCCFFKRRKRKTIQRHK
Chain of Tyrosine-protein kinase HCK (Homo sapiens) (P08631 2-526 limits assumed): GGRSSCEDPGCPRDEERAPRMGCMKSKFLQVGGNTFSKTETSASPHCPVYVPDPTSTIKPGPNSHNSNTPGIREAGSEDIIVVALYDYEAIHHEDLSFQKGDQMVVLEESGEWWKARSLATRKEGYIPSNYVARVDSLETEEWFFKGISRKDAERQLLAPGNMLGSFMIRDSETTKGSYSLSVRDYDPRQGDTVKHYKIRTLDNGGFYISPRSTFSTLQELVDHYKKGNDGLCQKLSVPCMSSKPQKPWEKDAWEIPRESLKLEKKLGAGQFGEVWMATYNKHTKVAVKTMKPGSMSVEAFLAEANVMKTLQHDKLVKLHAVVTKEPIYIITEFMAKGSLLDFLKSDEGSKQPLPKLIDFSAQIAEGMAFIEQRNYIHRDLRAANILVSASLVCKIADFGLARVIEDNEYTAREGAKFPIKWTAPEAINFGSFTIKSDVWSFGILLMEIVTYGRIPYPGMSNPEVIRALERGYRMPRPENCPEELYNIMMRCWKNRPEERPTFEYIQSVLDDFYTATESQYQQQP
Chain of LIM domain kinase 1 (Homo sapiens) (P53667 whole entry, looked up, the tested form may be a part): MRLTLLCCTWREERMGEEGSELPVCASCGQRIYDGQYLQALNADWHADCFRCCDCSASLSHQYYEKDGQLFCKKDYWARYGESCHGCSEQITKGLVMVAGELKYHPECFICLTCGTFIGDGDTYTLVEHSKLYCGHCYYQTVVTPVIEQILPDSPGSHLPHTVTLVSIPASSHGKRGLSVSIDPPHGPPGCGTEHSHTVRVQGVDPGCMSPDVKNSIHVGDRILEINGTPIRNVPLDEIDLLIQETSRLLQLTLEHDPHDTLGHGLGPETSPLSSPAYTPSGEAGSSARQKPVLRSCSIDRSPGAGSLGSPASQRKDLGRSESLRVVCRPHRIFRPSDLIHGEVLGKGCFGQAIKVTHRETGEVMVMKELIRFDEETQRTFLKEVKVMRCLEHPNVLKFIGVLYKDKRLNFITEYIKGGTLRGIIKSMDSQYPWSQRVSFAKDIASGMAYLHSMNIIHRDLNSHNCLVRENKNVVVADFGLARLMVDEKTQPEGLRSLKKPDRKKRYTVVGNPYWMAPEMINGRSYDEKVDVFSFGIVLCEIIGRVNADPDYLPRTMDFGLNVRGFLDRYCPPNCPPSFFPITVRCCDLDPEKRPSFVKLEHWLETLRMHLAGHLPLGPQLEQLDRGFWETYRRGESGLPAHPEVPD
Chain of Mitogen-activated protein kinase kinase kinase 7 (Homo sapiens) (O43318 whole entry, the tested form may be a part): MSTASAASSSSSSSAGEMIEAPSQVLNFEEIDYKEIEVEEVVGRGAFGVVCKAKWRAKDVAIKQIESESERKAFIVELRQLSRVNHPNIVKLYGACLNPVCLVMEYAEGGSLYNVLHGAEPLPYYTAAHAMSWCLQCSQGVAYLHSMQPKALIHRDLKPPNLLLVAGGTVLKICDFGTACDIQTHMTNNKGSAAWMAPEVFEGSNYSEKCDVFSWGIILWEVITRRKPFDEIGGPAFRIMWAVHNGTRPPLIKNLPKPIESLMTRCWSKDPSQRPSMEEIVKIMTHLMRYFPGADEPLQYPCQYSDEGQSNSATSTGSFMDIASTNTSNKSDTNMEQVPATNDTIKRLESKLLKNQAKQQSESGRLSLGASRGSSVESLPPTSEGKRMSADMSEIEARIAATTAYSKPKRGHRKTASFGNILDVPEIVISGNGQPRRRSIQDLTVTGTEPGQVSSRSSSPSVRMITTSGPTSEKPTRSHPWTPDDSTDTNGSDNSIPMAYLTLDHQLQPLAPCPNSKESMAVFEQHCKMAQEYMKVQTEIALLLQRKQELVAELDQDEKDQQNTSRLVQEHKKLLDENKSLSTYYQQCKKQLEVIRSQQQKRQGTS

- inhibition [1]: Active
SMILES: COc1cc2nccc(Oc3ccc(NC(=O)C4(C(=O)Nc5ccc(F)cc5)CC4)cc3)c2cc1OC [CABOZANTINIB]
- Activity (MDA-MB-231): Active
- inhibition (HUVEC): Active
- Activity (HeLa): Active

SMILES: Cc1ccc(NC(=O)C2(C(=O)Nc3ccc(Nc4ncc(F)c(-c5cc(F)c6nc(C)n(C(C)C)c6c5)n4)cc3)CC2)cc1
- Activity (SiHa [2]): Active
- CL/F [3]: 33.3 mL/min/kg
- inhibition [4]: 64%
- inhibition [5]: 39%
- inhibition [6]: 0%
- inhibition [7]: 0%
- inhibition [8]: 33%
- inhibition [9]: 33%
- inhibition [10]: 24%
- inhibition [11]: 40%
- inhibition [12]: 17%
- inhibition [13]: 48%
- inhibition [14]: 58%
- inhibition [15]: 7%
- inhibition [16]: 51%
- inhibition [17]: 9%
- inhibition (SiHa [18]): Active
